Experimental data collected from several papers.
Protocols differ between the studies behind these lines.
Read-out: metabolic stability

Compound	species	medium	concentration	half-life
O=C1CCC(N2Cc3cc(Nc4noc5cc(F)ccc45)ccc3C2=O)C(=O)N1 (centres unmarked)	CD-1 mouse	hepatocytes		> 216 min
O=C(O)Cc1ccccc1Nc1c(Cl)cccc1Cl	mouse	liver microsomes		60.8 min
CCOc1ccc2ccc(=O)oc2c1	male CD-1 mouse	hepatocytes	1 µM	< 15 min
CC(C)Oc1ccc(S(=O)(=O)c2ccc(Oc3cc(OCC(N)=O)c(C(=O)C(Cl)Cl)cc3[N+](=O)[O-])cc2)cc1	mouse	liver microsomes	20 µM	7.2 min
O=c1ccc2ccc(O)cc2o1	mouse	liver microsomes		2 min
O=C(c1ccc(F)cc1)C1CCN(CCn2c(=O)[nH]c3ccccc3c2=O)CC1	mouse	liver microsomes		22.8 min
CC1(CN)CCN(c2cnc3c(Sc4ccncc4Cl)n[nH]c3n2)CC1	mouse	liver microsomes		630 min
O=c1ccc2cc(O)ccc2o1	mouse	liver microsomes	20 µM	8.22 min
